Assay outcomes as filed in PubChem BioAssay.
Most compounds without a hit are left out; they make up all but 2.2% or so of the library.
eIF4E 4G PPI: blocks eIF4E binding to eIF4G. TR-FRET eIF4E-eIF4GI(517-606) binding, 2 h. inhibition, % at 21.7 µM. actives 0.37% (n = 220,000);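 active = inhibition above about 30%, limit read from the data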;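 also: 0% = full FRET control wells and 100% = background wells lacking eIF4GI fragment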
Calb biofilm kill: mixture kills Candida albicans biofilm cells. C. albicans biofilm persisters + clotrimazole, fluorescence viability; primary screen in compound mixtures of four per well. inhibition, % at 7.6 µM. actives 0.02% (n = 120,000);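 active = inhibition above 30.3% in the primary screen of four-compound pools, then above 30% when the compound was retested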;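 also: compounds exposed to preformed 24 h biofilms for 48 h; 0% = untreated biofilm control and 100% = clotrimazole plus chlorhexidine kill blank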
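Probe or stimulus – Clotrimazole 50 µg/mL co-treatment · System – C. albicans biofilms · Schedule – 24 h biofilm formation, then 48 h compound exposure, 37 °C · Evaluation – percent inhibition of biofilm viability · Technique – 2-h Alamar Blue fluorescence, 535/590 nm excitation/emission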
14-3-3 Bad inh: disrupts binding of bovine 14-3-3 zeta to phospho-Bad peptide | P63103 | TR-FRET 14-3-3zeta/Dy647-pBad peptide displacement, 1 h | inhibition, % at 21.7 µM | actives 0.71% (n = 220,000) | AID 781;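 active = inhibition above about 70%, limit read from the data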;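 also: 0% = full 14-3-3 plus peptide FRET controls and 100% = background without 14-3-3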
PERK inhibitor: inhibitors of human PERK kinase; inhibition, % at 5.6 µM; actives 0.17% (n = 220,000); CHO PERK-DD fusion, SEAP luminescence translation reporter; AID 1416;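 active = inhibition above the mean inhibition of all tested compounds plus 3 SD, set separately per screening campaign, cut at about 2.9% in these data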;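 also: PERK kinase domain activated by AP20187 dimerizer at 100 nM; 0% = DMSO with dimerizer and 100% = rapamycin at 8.4 µM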
Hck-Nef inh: inhibitors of human Hck kinase activated by Nef. Recombinant Hck-YEEI plus Nef, Z-Lyte FRET kinase assay. inhibition, % at 20 µM. actives 0.68% (n = 220,000). AID 463187;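 active = Hck-Nef kinase inhibition above about 50%, limit read from the data; inactive = inhibition below that limit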;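 also: 0% = DMSO with Hck plus Nef and 100% = Hck alone without Nef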
p97 ATPase inh: blocks human p97 ATPase activity; actives 0.42% (n = 220,000); inhibition, % at 8 µM; P55072; recombinant p97 ATPase, Kinase-Glo ATP luminescence, 3 h; in the data active = inhibition above about 15%;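 also: 0% = DMSO vehicle and 100% = wells lacking enzyme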
Target sequence (P55072 whole entry, looked up): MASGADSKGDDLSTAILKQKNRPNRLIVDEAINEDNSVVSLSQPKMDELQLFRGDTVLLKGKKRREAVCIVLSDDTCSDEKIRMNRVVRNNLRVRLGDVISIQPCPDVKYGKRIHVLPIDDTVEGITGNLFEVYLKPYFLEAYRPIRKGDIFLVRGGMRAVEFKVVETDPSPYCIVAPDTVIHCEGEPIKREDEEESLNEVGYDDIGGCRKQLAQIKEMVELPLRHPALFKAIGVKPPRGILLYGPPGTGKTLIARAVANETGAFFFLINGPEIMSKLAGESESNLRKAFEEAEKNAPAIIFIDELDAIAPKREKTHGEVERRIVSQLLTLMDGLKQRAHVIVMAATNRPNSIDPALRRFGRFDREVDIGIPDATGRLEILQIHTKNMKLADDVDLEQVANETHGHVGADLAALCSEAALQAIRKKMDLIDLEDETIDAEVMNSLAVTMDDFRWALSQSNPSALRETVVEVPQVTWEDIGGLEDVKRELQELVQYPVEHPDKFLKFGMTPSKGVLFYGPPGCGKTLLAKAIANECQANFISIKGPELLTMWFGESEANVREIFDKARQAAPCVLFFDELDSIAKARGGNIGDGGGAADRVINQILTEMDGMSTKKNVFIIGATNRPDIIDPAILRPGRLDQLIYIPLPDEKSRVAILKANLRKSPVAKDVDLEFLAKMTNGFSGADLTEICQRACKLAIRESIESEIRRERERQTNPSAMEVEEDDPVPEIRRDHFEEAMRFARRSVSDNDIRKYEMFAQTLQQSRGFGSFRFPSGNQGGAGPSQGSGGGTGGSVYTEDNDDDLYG
The depositor's hits bear a star; nt = not tested or not shown; [ ] = dose if it differs, or a comment.

SMILES | eIF4E 4G PPI | Calb biofilm kill | 14-3-3 Bad inh | PERK inhibitor | Hck-Nef inh | p97 ATPase inh
C=CCNCc1cccn1-c1sc2c(c1C#N)CCCC2 | -2 | nt | 71* | -1 | -2 | -1
Cc1cc(=O)n(CC(C)C)c(O)c1C#N | -2 | nt | 75* | 1 | 0 | 4
COC(=O)c1cc(NS(=O)(=O)c2ccc(C)c3ccccc23)ccc1N1CCOCC1 | 7 | 5 | 6 | -2 | 3 | 1
CCOC(=O)C1CCCN(c2ncnc3c2oc2ccccc23)C1 (stereo not drawn) | 7 | nt | 83* | -2 | 1 | -7
CC(C)(C)C(=O)NNC(=O)c1cnccn1 | 1 | 7 | -10 | 0 | 27 | 1
COCCN1C(=O)N(c2cccc(C)c2)C(=O)C1CC(=O)Nc1ccc(F)cc1 (stereo not drawn) | 4 | nt | 93* | 1 | 7 | 5
CCOc1cc(C(=O)Nc2ccc3c4c(cccc24)C(=O)N3CC)cc(OCC)c1OCC | 59* | nt | -2 | -1 | 6 | -5
CC1(C)CC2(CC(c3ccccc3)Oc3cc(O)ccc32)NC(=S)N1 (stereo not drawn) | -11 | 10 | 3 | 0 | -1 | 7
COc1ccc(C2Nc3ccccc3C(=O)N2NS(=O)(=O)c2ccccc2)cc1OC (stereo not drawn) | -6 | -1 | -5 | 0 | 34 | 5
CCOC(=O)c1sc2nc3c(SCCC(=O)O)cc(C(=O)c4cc(OC)ccc4O)cn3c(=O)c2c1C | 57* | 12 | 64 | 1 | 13 | -6
C=CCN(Cc1cn(C)nc1-c1cccc(Cl)c1)C1CCS(=O)(=O)C1 (stereo not drawn) | -2 | 9 | 96* | 2 | 1 | -2
Cc1ccc(NCC(=O)N/N=C/c2c[nH]c3ccccc23)cc1 | -5 | 5 | -3 | 1 | 12 | 5
O=C(Cn1cc(S(=O)(=O)N2CCN(c3ccccc3F)CC2)c2ccccc2c1=O)NCCCN1CCCCCC1 | -2 | 4 | 17 | 1 | 22 | 7
CSc1nc(Oc2ccc(C)cc2)cc(C(F)(F)F)n1 | -4 | nt | 0 | 3.6* | 0 | 3
O=C(CN1CCC(NC(=O)c2ccco2)CC1)Nc1ccccc1[N+](=O)[O-] | -4 | 9 | -7 | 0 | 16 | 4
COc1ccc(OCCCC(=O)Nc2nccs2)cc1 | 6 | 16 | -2 | 1 | -7 | -8
O=C1Nc2ccccc2N(O)N1c1cc(-c2ccccc2Cl)no1 | -1 | nt | 0 | 3.2* | 1 | 2
CCOC(=O)c1cc2c(=O)n3cccc(C)c3nc2n(C)c1=N | 2 | nt | 5 | 0 | 148* | 1
CC1=C(C#N)C(=O)N(C2CCS(=O)(=O)C2)C(=O)/C1=C\c1ccco1 (stereo not drawn) | 63* | 4 | 77* | 1 | 100* | 34*
Clc1ccc(COc2cccc(CNCc3ccncc3)c2)cc1 | -4 | 7 | 21 | 0 | -8 | -7
CCOC(=O)C1=C(C)N(C)C(=O)NC1c1c(C)nn(-c2ccc(C)cc2)c1Cl (stereo not drawn) | 7 | nt | 28 | -1 | 8 | -2
Cn1cc(CN2CCC(C(O)c3cccs3)CC2)c(-c2ccccc2F)n1 (stereo not drawn) | -2 | -7 | 2 | -1 | 10 | -1
CCS(=O)(=O)N1CCC(C(=O)NCc2ccc(F)cc2)CC1 | 4 | nt | 19 | 3.4* | 3 | 0
COc1cccc(C(c2nnnn2Cc2ccc(F)cc2)N2CCC(C(N)=O)CC2)c1OC (stereo not drawn) | -10 | nt | 77* | -1 | -3 | 1
COC(=O)c1cccc(-c2ccc(C(c3c(C)[nH][nH]c3=O)c3c(C)[nH][nH]c3=O)o2)c1 | -1 | 10 | -20 | 1 | 17 | 12
SMILES | eIF4E 4G PPI | Calb biofilm kill | 14-3-3 Bad inh | PERK inhibitor | Hck-Nef inh | p97 ATPase inh
O=[N+]([O-])c1c(C(Cl)Cl)nn(-c2ccc(Cl)cc2)c1N1CCCCC1 | 3 | 11 | 7 | 0 | 1 | 0
COc1ccc(Br)cc1CN1CCCC(C(=O)N2CCCCCC2)C1 (stereo not drawn) | 0 | nt | 21 | 0 | 0 | 0
COc1ccc(N2CC(C(=O)Nc3cc(C)ccn3)CC2=O)cc1 (stereo not drawn) | -1 | 22 | -4 | 1 | 6 | 5
COc1cc(CO)c(Br)cc1OCC(N)=O | 1 | -2 | 82* | 0 | -3 | 0
CCCn1c(=NC(C)=O)c(C#N)cc2c(=O)n3cccc(C)c3nc21 | nt | nt | nt | 1 | 56* | 5
O=C(CN(C1CCCCC1)C1CCCCC1)N1CCc2ccccc2C1 | 10 | nt | 88* | -1 | 1 | 1
CCOC(=O)C1CCN(c2ncnc3c2oc2ccccc23)CC1 | 0 | nt | -6 | 0 | 3 | -2
N#Cc1c2c(c(NCCCN3CCOCC3)n3c1nc1ccccc13)CCC2 | 1 | nt | -10 | -2 | 61* | 4
COC(=O)C1=CN(CCCN2CCCC2=O)C=C(C(=O)OC)C1c1ccccc1C(F)(F)F | 0 | nt | 9 | 0 | 85* | -3
Cc1ccc(/C(=N/Nc2nc3ccccc3s2)C2=C(O)c3ccccc3C2=O)cc1 | 0 | 2 | -7 | 0 | -4 | 0
CC(C)(C)OC(=O)N1CCC(c2cc(=O)n3[nH]cc(C(=O)NC4CCCC4)c3n2)CC1 | -2 | nt | -8 | 3.2* | 1 | -4
COc1cc(CCC(=O)Nc2ccc(Cl)c(C(F)(F)F)c2)cc(OC)c1OC | 2 | 12 | 75*[fluorescence artefact?] | 0 | 3 | 2
O=C(NN1CCCCC1)c1ccc(COc2ccc(Cl)cc2)cc1 | -1 | 14 | -18 | 2 | -6 | 2
COc1ccc(NC(=O)CCNS(=O)(=O)c2cccc3nsnc23)cc1 | -2 | 9 | -5 | 1 | 17 | 5
CC(C)Cc1cc(C(=O)NCc2cccs2)no1 | -1 | nt | 2 | 3.4* | -5 | 2
Cc1nsc(N)c1C(=O)O | -4 | 15 | -2 | 3.4* | 21 | 6
Cc1cc(C)c2nc(Cl)c(Cl)nc2c1 | -3 | 9 | -8 | 1 | 4 | 6
O=S(=O)(c1ccc(Cl)cc1)c1nc(-c2ccco2)oc1N1CCOCC1 | 5 | 1 | 76* | 0 | 0 | 3
CCS(=O)(=O)C1=NN2C(=N)/C(=C\c3ccc(SCc4ccco4)o3)C(=O)N=C2S1 | 7 | -4 | 24 | 1 | 64* | 10
COC(=O)/C(C#N)=C/c1ccc(OC(=O)c2ccccn2)cc1 | 8 | 8 | -1 | 1 | 16 | 6
Cc1nn2c3ccccc3nc2n(Cc2ccccc2)c1=O | nt | nt | nt | 3.1* | -3 | 2
COc1ccc(Cl)cc1NC(=O)Cn1c(NCCO)nc2ccccc21 | 0 | 12 | -10 | 0 | 16 | 6
O=C(O)c1cc(-c2cccs2)nn1-c1cccc(Cl)c1 | 1 | 9 | -9 | 1 | 9 | 3
c1cncc(-c2nc(-c3ccco3)cs2)c1 | 15 | nt | 73* | 1 | 2 | 5
O=C1c2ccccc2N2C(=O)c3ccccc3C2N1Cc1ccccc1 (stereo not drawn) | 1 | 13 | 1 | -2 | -7 | -9
